# Rows were chosen to be rich in hits. Some 1.6% of all compounds tested hit in one or more screens of this group.
# MBD2 inh – MBD2-methylated oligo binding inhibition | 370,000 compounds, 0.31% hits | inhibition, % at 4.4 µM | TR-FRET, MBD2 binding to methylated oligonucleotide | AID 686964 | Q9UBB5; in the data active = inhibition above about 13%
# Target sequence (Q9UBB5 whole entry, looked up): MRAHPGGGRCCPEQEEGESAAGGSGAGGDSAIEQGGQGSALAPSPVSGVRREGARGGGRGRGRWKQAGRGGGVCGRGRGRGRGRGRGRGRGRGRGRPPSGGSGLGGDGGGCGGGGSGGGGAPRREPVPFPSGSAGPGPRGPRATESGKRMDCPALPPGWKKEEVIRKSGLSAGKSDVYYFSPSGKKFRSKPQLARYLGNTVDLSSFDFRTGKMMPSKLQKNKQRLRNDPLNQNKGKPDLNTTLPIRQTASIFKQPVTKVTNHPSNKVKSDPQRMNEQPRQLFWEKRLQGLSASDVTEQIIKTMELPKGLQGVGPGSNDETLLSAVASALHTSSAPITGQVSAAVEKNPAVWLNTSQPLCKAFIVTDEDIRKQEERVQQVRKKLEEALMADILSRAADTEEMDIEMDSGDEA
# TDP2 inh – blocks human TDP2 phosphodiesterase activity; recombinant TDP2, T5PNP hydrolysis, p-nitrophenol absorbance 415 nm; inhibition, % at 12.8 µM; 370,000 compounds, 0.34% hits;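 active = inhibition above the mean of all tested compounds plus 3 SD, set per campaign, cut at about 25% in these data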;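 note: 0% = DMSO with enzyme and 100% = buffer with substrate but no TDP2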
#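 Evaluation: % inhibition relative to enzyme-containing and enzyme-free wells. Material: recombinant human TDP2. Benchmarks: enzyme-free and DMSO wells. Timing: enzyme reaction with compound for 2 h at 37 °C. Compound dosing: 12.8 µM only. Measured by: p-Nitrophenol epi absorbance. Reagent: T5PNP substrate at 5 mM, a TopII-DNA adduct mimic. Replication: single well per compound.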
# LEDGF integ inh – blocks HIV-1 LEDGF/p75-dependent DNA integration; TR-FRET IN-LEDGF/p75 DNA integration, Eu/Cy5; inhibition, % at 3.7 µM; 370,000 compounds, 0.64% hits;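 active = inhibition above the screen-wide mean plus 3 SD, cut at about 13% in these data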;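 note: signal is the Cy5 over europium emission ratio at 671 and 618 nm; 0% = plate median of compound wells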
# UHRF1 binding – blocks human UHRF1 binding to methylated DNA; Q96T88; UHRF1 binding to methylated oligo, TR-FRET; inhibition, % at 4.4 µM; 370,000 compounds, 0.75% hits; in the data active = inhibition above about 21%;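 note: UHRF1 SRA domain binding a hemimethylated CpG hairpin DNA probe; 0% = median of test compound wells and 100% = reference inhibitor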
# * marks the source's active call; other numbers are inactive results.
SMILES,MBD2 inh,TDP2 inh,LEDGF integ inh,UHRF1 binding
C[C@H]1CN([C@@H](C)CO)S(=O)(=O)c2ccc(Br)cc2O[C@H]1CN(C)C(=O)c1cccnc1,3,2,-2,24*
O=C1[C@H]2C[C@@]3(n4ccc5ccccc54)c4ccccc4N(S(=O)(=O)c4ccccc4)[C@H]3N2C(=O)CN1Cc1ccccc1,1,-8,5,2
Cn1c(NC(=O)/C=C/c2c(F)cccc2Cl)cc(=O)n(C)c1=O,1,8,6,-4
COC(=O)c1c(C(=O)OC)c(-c2ccc(C)cc2)n2c1CS(=O)(=O)C2,-1,-7,-1,1
S=C(NCc1ccco1)Nc1ccc(Br)cn1,-4,19,1,-3
Cc1ccc(Cc2c(C3CCCCC3)nc3c4ccccc4ccn23)cc1,-1,-5,5,13
CC1CCN(S(=O)(=O)c2ccc(C(=O)N3CCCC3C(=O)O)cc2)CC1 (configuration not stated),3,-1,4,57*
COc1ccc(S(=O)(=O)N2CCN(CC(=O)c3ccc(O)c(O)c3)CC2)cc1,1,15,61*,6
COC(=O)c1[nH]c2ccccc2c1NS(=O)(=O)c1ccc(F)c(C)c1,1,-9,-2,5
COCC(=O)N1[C@H](CO)[C@@H](c2ccc(-c3cccnc3)cc2)[C@H]1CN(C)S(=O)(=O)c1ccccc1[N+](=O)[O-],0,-10,6,-3
O=C1C(NC(=O)N2c3ccccc3C=Cc3ccccc32)CCCCN1Cc1ccc(Cl)cc1 (configuration not stated),1,-3,-4,27*
Cc1ccc(CNC(=O)[C@@H](Cc2ccccc2)NC(=O)[C@H]2O[C@@H](n3ccc(N)nc3=O)[C@H](O)[C@@H]2O)o1,-4,2,1,-2
Cc1ccccc1N1CCN(S(=O)(=O)c2ccc3c(c2)oc(=O)n3C)CC1,-6,-7,4,-3
COc1ccc(Cn2c(SCC(=O)NCc3ccco3)nc3ccsc3c2=O)cc1,-4,-9,21*,5
COc1ccc(-c2nc3c(Cl)cc(C(F)(F)F)cn3c2Cc2cccc(F)c2)cc1OC,3,1,-1,25*
COc1ccccc1Cc1c(C(C)(C)C)nc2c(C)cc(Br)cn12,2,7,0,23*
Cc1occc1-c1nnc(SCC(=O)N2CCCc3ccccc32)n1Cc1ccco1,4,-7,0,22*
Cc1c(C(=O)Nc2ccc(Cl)cc2)c2ccccn2c1CCc1ccncc1,0,3,-4,24*
CN1N=C(c2ccc(Cl)cc2)CC(c2ccc(Cl)cc2)C1=O (configuration not stated),7,-3,1,22*
COc1ccc(-c2nc3c4ccccc4ccn3c2Cc2ccc(C)cc2)cc1OC,4,1,1,10
CN(C)CCOC(C)(c1ccccc1)c1ccccn1 (configuration not stated),-1,-1,3,66*
COc1ccc(CC(=O)Oc2ccc(C)cc2Br)cc1OC,2,-12,14*,1
O=C(c1ccccc1I)N1CCC(Oc2cccnc2)CC1,1,8,-2,-2
CCc1ccc(C2=NN(CCC(=O)NCC3CCCO3)C(=O)CC2)cc1 (configuration not stated),4,8,2,0
Cc1c(N2C(=O)CSC2c2ccccc2)c(=O)n(-c2ccccc2)n1C (configuration not stated),-1,2,-1,2
SMILES,MBD2 inh,TDP2 inh,LEDGF integ inh,UHRF1 binding
COc1ccc(N(C(=O)CS(=O)CC(=O)Nc2ccc(F)cc2)C(C(=O)NC2CCCCC2)c2cccs2)cc1 (configuration not stated),0,5,15*,-2
CCCCOCCCNC(=O)C[C@H]1C(=O)N(Cc2ccc(OC)cc2)C2=CCCCC[C@@]21C(=O)OC,1,-4,1,-1
CCn1c(SCC(=O)NN=Cc2c(C)nn(-c3ccccc3)c2C)nnc1-c1ccc(OC)c(OC)c1,-1,4,0,1
CCN(c1ccccc1)S(=O)(=O)c1cccc(C(=O)NCC(c2ccc(F)cc2)N2CCOCC2)c1 (configuration not stated),-1,2,-2,43*
COC(=O)[C@]12C[C@H](CC(=O)NCC3CCCCC3)C(=O)N(CCc3ccc(OC)c(OC)c3)C1=C[C@H](C(C)(C)C)O[C@@H]2C,5,-5,-3,23*
COC(=O)C1=CN(c2ccc(OC)cc2)C(N)=C(C#N)C1c1cccc2ccccc12 (configuration not stated),4,9,3,9
COCC(C)OC(=O)/C(C#N)=C\c1coc2ccc(C)cc2c1=O (configuration not stated),-2,-1,4,45*
COC(=O)c1ccc(CSc2nc(-c3ccccc3)cs2)o1,0,-3,-3,21*
COc1ccccc1NC(=S)NNC(=O)c1ccncc1,9,5,-2,23*
COc1cc(CNCCNC(=O)c2cccs2)cc(OC)c1OC,0,28*,0,5
C#CCNC(=O)C[C@H]1C[C@@]2(C(=O)OC)C(=C[C@H](C(C)(C)C)O[C@@H]2C)N(Cc2cccc3ccccc23)C1=O,3,4,-5,0
O=C(Nc1ccc(-c2nc3ccccc3c(=O)o2)cc1)c1ccco1,7,1,-1,21*
C[C@@H]1CN([C@H](C)CO)S(=O)(=O)c2ccc(C#CC3CCCC3)cc2O[C@H]1CN(C)C(=O)Cc1ccccc1,10,-5,3,22*
O=C(NCC1CCN(C(=O)C(=O)c2cccs2)CC1)c1ccc2ccccc2c1,3,3,-2,1
CCCCOc1ccc(S(=O)(=O)n2c(C)nc3ccccc32)cc1,0,2,-3,43*
C=CCn1cccc(C(=O)Nc2cc(OC)ccc2OC)c1=O,-3,3,1,29*
COc1ccc(-n2c(SCC(=O)N(CC(C)C)CC(C)C)nnc2-c2ccncc2)cc1,-1,7,3,-1
COc1ccc(-c2nc3c4ccccc4ccn3c2Cc2ccsc2)cc1OC,12,5,-1,21*
Cc1cc(S(=O)(=O)N2CCCC(N(C)CCc3ccccn3)C2)c(C)cc1Cl (configuration not stated),9,8,3,23*
CC[N+](CC)(CC)CCOc1ccc(/C=C/c2ccccc2)cc1,4,-7,7,19
Cc1occc1C(=O)N(Cc1nc(-c2ccccc2)no1)C(C)C,5,-1,12,24*
CC1CCN(S(=O)(=O)c2cccc(C(=O)NNC(=O)c3ccco3)c2)CC1,5,-5,1,30*
CC(C)[C@H]1/C(=C/C2CC2)N2C(=O)C[C@H](c3ccccc3)N=C2N1C,-3,-3,-1,-2
COc1ccc(NC(=O)CN(c2ccc(C)cc2)S(C)(=O)=O)c(OC)c1,0,-2,-3,40*
Cc1nc(N(C)C)c2sc(=S)n(-c3ccccc3)c2n1,6,8,-1,11
COc1ccc2c(c1)c(=O)oc1cc(OCC(=O)N3CCc4ccccc4C3)ccc12,21*,9,9,39*

# Source: PubChem
